Results as given in ChEMBL document CHEMBL1139323, “Radiosynthesis, in vitro and in vivo evaluation of 123I-labeled anandamide analogues for mapping brain FAAH” (Bioorg Med Chem, 2009).

Columns and labels:
Plasma = test: Stability in NMRI mouse plasma at 3 uCi; type: ADME, cell-free
Summary of the method: (§1)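 Brain and EDTA plasma from three male NMRI mice, kept on ice, spiked ex vivo with 3 µCi 123I-tracer. Extracted with acetonitrile and centrifuged; supernatant and pellet gamma-counted for extraction efficiency. Supernatant analysed by radio-TLC (silica, hexane/ethyl acetate 4:6) and C18 HPLC (acetonitrile/water/formic acid 80:20:0.1), fractions gamma-counted.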

[1] = Drug uptake in NMRI mouse large intestine at 4 to 5 uCi, iv after 10 mins post injection; type: ADME, organism-based; settings: in vivo
Summary of the method: (§2)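 Adult male NMRI mice (20–25 g) given 4–5 µCi of 123I-tracer iv via tail vein in ethanol/saline (8:92). Killed by cervical dislocation under isoflurane at set times, n = 3 per time point. Organs removed and weighed, radioactivity gamma-counted. Uptake expressed as %ID/g tissue ± SD.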

Brain [2] = test: Drug uptake in NMRI mouse brain at 4 to 5 uCi, iv after 3 mins post injection; type: ADME, organism-based; settings: in vivo, 0.05 h
Summary of the method: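 Adult male NMRI mice (20–25 g) given 4–5 µCi radiotracer iv via tail vein in 200 µl ethanol/saline (8:92). Killed by cervical dislocation under isoflurane at set times after injection, n = 3 per time point. Brain removed and weighed, radioactivity gamma-counted. Uptake given as %ID/g tissue ± SD.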

[3] = Drug uptake in NMRI mouse small intestine at 4 to 5 uCi, iv after 10 mins post injection; type: ADME, organism-based; settings: in vivo; summary of the method: as §2
Stomach [4] = test: Drug uptake in NMRI mouse stomach at 4 to 5 uCi, iv after 1 hr post injection; type: ADME, organism-based; settings: in vivo; summary of the method: as §2
Stomach [5] = test: Drug uptake in NMRI mouse stomach at 4 to 5 uCi, iv after 1 min post injection; type: ADME, organism-based; settings: in vivo; summary of the method: as §2
Brain [6] = test: Stability in NMRI mouse brain at 3 uCi; type: ADME, tissue-based; summary of the method: as §1
Brain [7] = test: Drug uptake in NMRI mouse brain at 4 to 5 uCi, iv after 10 mins post injection; type: ADME, organism-based; settings: in vivo; summary of the method: as §2
[8] = target: T1, Fatty-acid amide hydrolase 1 (Rattus norvegicus, UniProt P97612); test: Inhibition of rat recombinant FAAH assessed as [3H]AEA hydrolysis preincubated 15 mins before [3H]AEA substrate addition
T1 sequence (P97612 whole entry): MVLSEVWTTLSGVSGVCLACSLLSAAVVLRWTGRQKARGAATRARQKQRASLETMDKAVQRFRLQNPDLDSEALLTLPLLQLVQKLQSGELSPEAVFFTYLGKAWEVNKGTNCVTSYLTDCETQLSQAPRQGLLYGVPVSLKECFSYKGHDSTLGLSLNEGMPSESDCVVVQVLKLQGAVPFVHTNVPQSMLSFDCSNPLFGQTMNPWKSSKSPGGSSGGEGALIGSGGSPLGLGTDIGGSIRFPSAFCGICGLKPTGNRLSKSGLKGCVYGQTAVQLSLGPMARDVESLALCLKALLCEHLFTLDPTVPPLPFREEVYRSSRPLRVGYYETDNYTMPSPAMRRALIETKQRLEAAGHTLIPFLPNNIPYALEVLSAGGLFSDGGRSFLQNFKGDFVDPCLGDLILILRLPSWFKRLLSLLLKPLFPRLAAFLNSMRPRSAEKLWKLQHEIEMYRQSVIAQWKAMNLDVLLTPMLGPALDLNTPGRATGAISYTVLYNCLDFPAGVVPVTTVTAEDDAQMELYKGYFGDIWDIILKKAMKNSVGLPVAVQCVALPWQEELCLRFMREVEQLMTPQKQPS
Summary of the method: (§3)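 Recombinant MBP-rat FAAH (1.2 µg/assay) in 10 mM Tris-HCl pH 7.6, 1 mM EDTA. Compound used at levels giving 20%, 50% and 80% inhibition and preincubated with enzyme for 15, 30 or 60 min. 2 µM [3H]-AEA then added, 10 min at 37 °C. Aqueous [3H]-ethanolamine counted by scintillation; IC50 by sigmoidal variable-slope fit.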

[9] = target: T1, Fatty-acid amide hydrolase 1; test: Inhibition of rat recombinant FAAH assessed as [3H]AEA hydrolysis preincubated before [3H]AEA substrate addition; summary of the method: as §3
[10] = target: T1, Fatty-acid amide hydrolase 1; test: Inhibition of rat recombinant FAAH assessed as [3H]AEA hydrolysis preincubated 30 mins before [3H]AEA substrate addition; summary of the method: as §3
Mus musculus = species on record: Mus musculus; test: Stability in NMRI mouse by HPLC; type: ADME, organism-based; settings: in vivo
Summary of the method: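 Three male mice injected with about 200 µCi 123I-tracer in ethanol/saline (8:92) and killed at 3 min. Plasma and brain extracted with acetonitrile and centrifuged. Supernatant run on C18 HPLC (acetonitrile/water/formic acid 80:20:0.1, 6 ml/min); 0.5-min fractions gamma-counted, plus radio-TLC.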

[11] = target: T1, Fatty-acid amide hydrolase 1; test: Inhibition of rat recombinant FAAH assessed as [3H]AEA hydrolysis preincubated 60 mins before [3H]AEA substrate addition; summary of the method: as §3
[12] = target: T1, Fatty-acid amide hydrolase 1; test: Inhibition of rat recombinant FAAH assessed as [3H]AEA hydrolysis
Summary of the method: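 Recombinant rat FAAH fused to maltose binding protein, 1.2 µg per assay, in 10 mM Tris-HCl pH 7.6 with 1 mM EDTA. Test compound at ten concentrations (5 µM–1.5 nM), no preincubation. [3H]-AEA added at 2 µM final, 10 min at 37 °C. Stopped with chloroform/methanol; [3H]-ethanolamine in aqueous phase counted by scintillation. Three experiments; sigmoidal variable-slope fit of % control.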

Row | Drug uptake (Brain [2]) [% ID/g] | SMILES | Stability (Plasma) [%] | Drug uptake [1] [% ID/g] | Drug uptake [3] [% ID/g] | Drug uptake (Stomach [4]) [% ID/g] | Drug uptake (Stomach [5]) [% ID/g] | Stability (Brain [6]) [%] | Drug uptake (Brain [7]) [% ID/g] | IC50 [8] [µM] | IC50 [9] [µM] | IC50 [10] [µM] | Activity (Mus musculus) | IC50 [11] [µM] | IC50 ([12]; read-out: IC50) [µM] | IC50 ([12]; read-out: pIC50 (converted)) [µM]
1 | 1.23 | CCCCC/C=C\C/C=C\CCCCCCCC(=O)NCC[123I] | 94 | 1.33 | 1.84 | 24.57 | 2.58 | 94 |  |  |  |  |  |  |  | 
2 |  | CCCCC/C=C\C/C=C\C/C=C\C/C=C\CCCC(=O)NCC[123I] | 92 | 1.04 | 1.46 | 17.74 | 3.1 | 89 | 0.579 |  |  |  |  |  |  | 
3 |  | CCCCC/C=C\C/C=C\C/C=C\C/C=C\CCCC(=O)NCCI |  |  |  |  |  |  |  | 7.93 | 4.31 | 9.89 | Active | 10.1 | 3.14 | 
4 |  | CCCCC/C=C\C/C=C\CCCCCCCC(=O)NCCI |  |  |  |  |  |  |  | 6.66 | 6.2 | 7.64 | Active | 7.33 | 5.78 | 
5 |  | CCCCC/C=C\C/C=C\CCCCCCCC(=O)NCCO [LINOLEOYLETHANOLAMIDE] |  |  |  |  |  |  |  |  |  |  |  |  | 7.58 | 7.59
